Structures are written as SMILES.

The subject of data set [1] is Plasmodium falciparum. Kind of data set: Antiplasmodial activity against chloroquine-sensitive Plasmodium falciparum FCA 20 Ghana by [3H]hypoxanthine uptake. The data set is classed as functional, organism-based. The method, boiled down:
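Asexual erythrocytic stages kept in continuous in vitro culture (Trager and Jensen method). Eight 4-fold dilutions per sample, final concentrations 20 μg/mL down to 0.0012 μg/mL, each tested in duplicate. Growth read as [³H]hypoxanthine incorporation (Desjardins method, Mirovsky modification). Results given as mean ± standard deviation; differences assessed by Student's t-test, p ≤ 0.05.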

The subject of data set [2] is Plasmodium falciparum. Kind of data set: Antiplasmodial activity against chloroquine-resistant Plasmodium falciparum W2 Indochina by [3H]hypoxanthine uptake. The data set is classed as functional, organism-based. The method in brief:
(§1)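 Continuous asexual erythrocytic P. falciparum culture (Trager and Jensen). Samples tested as eight 4-fold dilutions, final 20 µg/mL down to 0.0012 µg/mL, in duplicate. Growth read by [3H]hypoxanthine incorporation (Desjardins method, Mirovsky modification). IC50 given as mean ± standard deviation. Differences were tested by Student's t-test at p ≤ 0.05.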

In data set [3] the test system is Plasmodium falciparum. Kind of data set: Antiplasmodial activity against chloroquine-sensitive Plasmodium falciparum F32-Tanzania by [3H]hypoxanthine uptake. The format is functional, organism-based. The method in brief: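 Asexual erythrocytic stages kept in continuous in vitro culture (Trager and Jensen method). Eight 4-fold dilutions per sample, final concentrations 20 μg/mL down to 0.0012 μg/mL, each tested in duplicate. Growth read as [³H]hypoxanthine incorporation (Desjardins method, Mirovsky modification).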

Data set [4] relates to Plasmodium falciparum. Kind of data set: Antiplasmodial activity against chloroquine-resistant Plasmodium falciparum PFB Brazil by [3H]hypoxanthine uptake. The format is functional, organism-based. The method, boiled down:
as §1

The next data set concerns KB. Kind of data set: Cytotoxicity against human KB cells by WST1 assay. The format is cell-based. The method, boiled down: (§2)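 Cells grown as in earlier work and exposed to samples in 96-well microplates. Viability read by colorimetric assay with the tetrazolium salt WST-1. Emetine and usambarensine base run as reference compounds. Results given as IC50 in μM.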
On the technique in general: Tetrazolium dyes change colour on reduction, which living cells bring about.

Data set [5] in a line: Cytotoxicity against human WI38 cells by WST1 assay. The format is cell-based. As to conditions: WI-38. The method, boiled down:
as §2

A short description of data set [6]: Selectivity index, ratio of IC50 for human KB cells to IC50 for chloroquine-sensitive Plasmodium falciparum FCA 20 Ghana. The following applies: KB cells versus Plasmodium falciparum FCA 20 Ghana, read-out: Ratio IC50. The format is toxicity, cell-based. The method, boiled down: (§3)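 SI is cytotoxicity IC50 divided by antiplasmodial IC50. Cytotoxicity was measured on cultured KB cancer cells or WI38 human fibroblasts in microplates by WST-1 tetrazolium colorimetric assay, with emetine and usambarensine as references.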

Data set [7] is described as follows: Selectivity index, ratio of IC50 for human KB cells to IC50 for chloroquine-resistant Plasmodium falciparum W2 Indochina. The following applies: KB cells versus Plasmodium falciparum W2 Indochina, read-out: Ratio IC50. The data set is classed as toxicity, cell-based. The method in brief: as §3
A short description of data set [8]: Selectivity index, ratio of IC50 for human WI38 cells to IC50 for chloroquine-sensitive Plasmodium falciparum FCA 20 Ghana. The format is toxicity, cell-based, WI-38. The following applies: WI38 cells versus Plasmodium falciparum FCA 20 Ghana, read-out: Ratio IC50. The method in brief:
as §3

A short description of data set [9]: Selectivity index, ratio of IC50 for human WI38 cells to IC50 for chloroquine-resistant Plasmodium falciparum W2 Indochina. The data set is classed as toxicity, cell-based, WI-38. The following applies: WI38 cells versus Plasmodium falciparum W2 Indochina, read-out: Ratio IC50. The method, boiled down:
as §3

Usually IC90 stands for the point of the concentration-response curve where the effect stands at 90%. Read a low IC90 as an effect from little substance. As usually defined, the IC50 is the point on the concentration scale where inhibition reaches its midpoint. Read a low IC50 as higher potency. On to `C/C=C1/CN2[C@@H](C3=C[C@@H]4[C@@H]5N(C3=O)c3ccccc3[C@@]53CCN5C/C(=C/CO)[C@@H]4C[C@H]53)C[C@@]34c5ccccc5N5C(=O)CC=C([C@H]1C[C@H]23)[C@H]54`, for which the 90% effect concentration (IC90) in the data set on Plasmodium falciparum [1] was 4.35 µM; in the data set with Plasmodium falciparum [2], 1.35 µM; in the data set with Plasmodium falciparum [3], 5.35 µM; with Plasmodium falciparum [4] it was 1.64 µM. The IC50 was found to be 1.26 µM in the data set with Plasmodium falciparum [3], 0.431 µM in the data set on Plasmodium falciparum [4], 16.2 µM in the data set on KB and 16.8 µM in data set [5]. The selectivity ratio came to 19.1 in data set [6], 116 in data set [7], 19.8 in data set [8] and 120 in data set [9].

As to `CCN(CC)CCCC(C)Nc1ccnc2cc(Cl)ccc12` (stereo unspecified) [CHLOROQUINE], the IC90 in the data set on Plasmodium falciparum [1] came to 0.119 µM; in the data set on Plasmodium falciparum [2], 1.75 µM; in the data set on Plasmodium falciparum [3] it was 0.063 µM; in the data set on Plasmodium falciparum [4], 1.54 µM.

With `CC[C@H]1CN2CCc3cc(OC)c(OC)cc3[C@@H]2C[C@@H]1C[C@H]1NCCc2cc(OC)c(OC)cc21` [EMETINE], 0.056 µM corresponded to half-maximal inhibition in the data set with KB (IC50).

In the case of `C/C=C1/CN2CC[C@]34c5ccccc5N5C(=O)C([C@H]6C[C@]78c9ccccc9N9C(=O)C=C[C@@H]([C@H]97)[C@H]7C[C@@H]8N6C/C7=C/C)=C[C@H]([C@H]53)[C@H]1C[C@H]24` [SUNGUCINE], the IC90 with Plasmodium falciparum [1] was 26.3 µM; in the data set on Plasmodium falciparum [2], 33.1 µM. Moreover, the IC50 in the data set with KB was found to be 6.2 µM; in data set [5] it was 6 µM. In addition, the selectivity ratio in [6] stood at 0.8; in [7], 0.6; in data set [8] it was 0.8; in [9] it was 0.6.

Take `C/C=C1/CN2[C@@H]([C@@H]3C(=O)N4c5ccccc5[C@@]56CCN7CC8=CCO[C@@H]3[C@@H]([C@H]45)[C@H]8C[C@H]76)C[C@@]34c5ccccc5N5C(=O)CC=C([C@H]1C[C@H]23)[C@H]54` [STRYCHNOGUCINE A]: the IC50 in the data set on Plasmodium falciparum [1] was 2.31 µM; with Plasmodium falciparum [3], 4.81 µM; in the data set with Plasmodium falciparum [4], 3.2 µM. The IC90 in the data set on Plasmodium falciparum [1] was 6.98 µM; with Plasmodium falciparum [3], 9.54 µM; with Plasmodium falciparum [4] it was 9.4 µM.

Consider `OC(c1cc(C(F)(F)F)nc2c(C(F)(F)F)cccc12)C1CCCCN1` (stereo unspecified) [MEFLOQUINE], for which the figures for the concentration for an effect of 90% (IC90) in the data set with Plasmodium falciparum [3] and in the data set on Plasmodium falciparum [4] were 0.354 µM and 0.006 µM, respectively. Besides, half-maximal inhibition with Plasmodium falciparum [4] (IC50) was put at 0.002 µM.

Regarding `C/C=C1/CN2[C@@H](C3=C[C@@H]4[C@@H]5N(C3=O)c3ccccc3[C@@]53CCN5C/C(=C/C)[C@@H]4C[C@H]53)C[C@@]34c5ccccc5N5C(=O)CC=C([C@H]1C[C@H]23)[C@H]54` [ISOSUNGUCINE], the 90% effect concentration (IC90) with Plasmodium falciparum [1] amounted to 7.06 µM; in the data set with Plasmodium falciparum [2] it was 1.72 µM. The IC50 was 9 µM in the data set with KB and 9.2 µM in data set [5]. In addition, the selectivity ratio in data set [6] is 6.8; in [7] it was 34; in data set [8] it was 7; in data set [9], 34.7.

As for `C=C[C@H]1CN2CC[C@H]1C[C@H]2[C@H](O)c1ccnc2ccc(OC)cc12` [QUININE], the concentration for an effect of 90% (IC90) was 1.91 µM in the data set with Plasmodium falciparum [1] and 1.72 µM in the data set with Plasmodium falciparum [2].

Consider `C/C=C1/CN2CCc3c([nH]c4ccccc34)[C@@H]2C[C@@H]1Cc1nccc2c1[nH]c1ccccc12` [USAMBARENSINE], for which the IC50 in the data set on KB was found to be 9.7 µM; in data set [5] it was 4.62 µM. The selectivity ratio in [6] came to 14.8; in data set [7] it was 36.6; in data set [8], 3.1; in data set [9] it was 7.8.

For the compound `O=C1C[C@@H]2OCC=C3CN4[C@@H](C5=C[C@@H]6[C@@H]7N(C5=O)c5ccccc5[C@@]75CCN7C/C(=C/CO)[C@@H]6C[C@H]75)C[C@]56c7ccccc7N1[C@H]5[C@@H]2[C@H]3C[C@H]46` [STRYCHNOGUCINE B], the IC90 in the data set on Plasmodium falciparum [1] stood at 3.79 µM; in the data set with Plasmodium falciparum [3], 3.23 µM; in the data set on Plasmodium falciparum [4] it was 1.15 µM. Also, the IC50 with Plasmodium falciparum [3] is 0.51 µM; in the data set with Plasmodium falciparum [4] it was 0.202 µM; with KB it was > 15 µM; in data set [5], 15.5 µM. Moreover, the selectivity ratio is > 24.3 in data set [6], > 176 in data set [7], 25.1 in data set [8] and 182 in data set [9].

Values taken from ChEMBL document CHEMBL1150215, “Strychnogucines A and B, two new antiplasmodial bisindole alkaloids from Strychnos icaja” (J Nat Prod, 2001).
